Source: ChEMBL document CHEMBL2086359, “Tormentic acid derivatives: synthesis and apoptotic activity” (Eur J Med Chem, 2012)
Calls of active or inactive are those of the source. The calls are words filed in the database; no cut-off is given here.

What was measured:
[1] = Cytotoxicity against human 518A2 cells after 96 hrs by SRB assay; format: functional, cell-based
Summary of the method: (§1)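 Monolayer cultures kept in RPMI 1640 with 10% heat-inactivated FBS and penicillin/streptomycin at 37 °C, 5% CO2. Exponentially growing cells were seeded and treated 24 h later with serial dilutions (0–30 µM) for 96 h, with DMSO or DMF at most 0.5% final. Cells were fixed with 10% TCA at 4 °C and stained with 0.4% SRB for about 30 min. Plates were washed with 1% acetic acid and the dye dissolved in 10 mM Tris base. Absorbance was read at 570 nm and survival taken relative to untreated controls. IC50 was estimated from dose–response curves, averaged from at least 5 independent experiments.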

[2] = system: MCF7; test: Cytotoxicity against human MCF7 cells after 96 hrs by SRB assay; format: functional, cell-based; summary of the method: as §1
[3] = system: 8505C; test: Induction of apoptosis in human 8505C cells after 24 to 48 hrs by DNA laddering assay; format: functional, cell-based
Summary of the method: (§2)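 About 1×10^6 cells were grown in 25 cm2 flasks to 80% and exposed to compound-loaded medium for 24–48 h, with blank medium as control. Cells were collected from the supernatant (300 g, 4 °C), washed in PBS and lysed. Lysates were digested with RNase for 2 h at 37 °C, then with proteinase K for 12 h at 50 °C. DNA was run on agarose gel electrophoresis ([…], 2 h).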

[4] = system: A549; test: Cytotoxicity against human A549 cells after 96 hrs by SRB assay; format: functional, cell-based; summary of the method: as §1
[5] = Cytotoxicity against human WW030272 cells after 96 hrs by SRB assay; format: cell-based; summary of the method: as §1
[6] = system: A2780; test: Cytotoxicity against human A2780 cells after 96 hrs by SRB assay; format: functional, cell-based; summary of the method: as §1
[7] = system: 518A2; test: Induction of apoptosis in human 518A2 cells after 24 to 48 hrs by DNA laddering assay; format: functional, cell-based; summary of the method: as §2
[8] = system: DLD-1; test: Cytotoxicity against human DLD1 cells after 96 hrs by SRB assay; format: functional, cell-based; summary of the method: as §1
[9] = system: NIH3T3; test: Cytotoxicity against mouse NIH/3T3 cells after 96 hrs by SRB assay; format: cell-based; summary of the method: as §1
[10] = system: 8505C; test: Induction of apoptosis in human 8505C cells assessed as induction of cell death after 24 to 48 hrs by AO/PI exclusion dye assay; format: functional, cell-based
Summary of the method: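 About 1×10^6 cells were grown in 25 cm2 flasks to 80% and given compound-loaded medium for 24–48 h, with blank medium as control. Cells were recovered from the supernatant (300 g, 4 °C), washed and resuspended in PBS. They were mixed 1:1 with AO/PI solution and viewed by fluorescence microscopy: green cells were scored as apoptotic, red as necrotic.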

[11] = Cytotoxicity against human A253 cells after 96 hrs by SRB assay; format: functional, cell-based; summary of the method: as §1
[12] = system: 8505C; test: Induction of apoptosis in human 8505C cells migration of phosphatidylserine from inner to outer cell membrane at 3.5 uM after 6 hrs by Annexin V-FITC/PI based FACS analysis; format: functional
[13] = system: 8505C; test: Cytotoxicity against human 8505C cells after 96 hrs by SRB assay; format: functional, cell-based; summary of the method: as §1

For COC(=O)[C@]12CC[C@@H](C)[C@@](C)(O)[C@H]1C1=CC[C@@H]3[C@@]4(C)C[C@@H](OC(=O)CCl)[C@H](OC(=O)CCl)C(C)(C)[C@@H]4CC[C@@]3(C)[C@]1(C)CC2, the IC50 [1] was 1.1 µmol, the IC50 [2] was 1.5 µmol and the Activity [3] was “Active”. It also gave an IC50 [4] of 1.2 µmol, an IC50 [5] of 3.4 µmol and an IC50 [6] of 0.8 µmol. For the same molecule, the Activity [7] was “Active”, the IC50 [8] was 2.2 µmol and the IC50 [9] was 1.1 µmol. For the same molecule, the Activity [10] was “Active”, the IC50 [11] was 1.6 µmol and the Activity [12] was “Active”. For the same molecule, the IC50 [13] was 1.6 µmol.
